The source made the active and inactive calls. The rule behind the calls is not given here.
Experiments:
Cholinesterase = Cholinesterase (Equus caballus, UniProt P81908); assay: Inhibition of equine serum BChE using butyrylthiocholine iodide as substrate preincubated for 2 mins followed by substrate addition and measured after 2 mins by Ellman's method
Procedure, shortened: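 Equine serum BuChE (Type VI-S) inhibition measured by the Ellman method. IC50 is the inhibitor concentration giving 50% enzyme inactivation, reported as mean ± SEM of three experiments.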

[1] = Selectivity index, ratio of IC50 for electric eel AChE to IC50 for equine serum BChE
Procedure, shortened: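 Electric eel AChE (Type VI-S) and equine serum BuChE (Type VI-S) were each assayed by the Ellman method, with IC50 as mean ± SEM of three experiments. Selectivity index was calculated as IC50(AChE)/IC50(BuChE).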

SH-SY5Y [2] = assay: Neurotoxicity against human SH-SY5Y cells assessed as decrease in cell viability at 1 to 10 uM after 24 hrs by MTT assay; type: toxicity, cell-based
Procedure, shortened: (§1)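 Cytotoxicity assay: SH-SY5Y cells were incubated with compound at 1, 2.5, 5 or 10 μM for 24 h. Viability was determined by MTT and expressed as percent of control, mean ± SD of 3 independent experiments.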

Acetylcholinesterase = Acetylcholinesterase (Electrophorus electricus, UniProt O42275); assay: Inhibition of electric eel AChE using acetylthiocholine iodide as substrate preincubated for 2 mins followed by substrate addition and measured after 2 mins by Ellman's method
Sequence of Acetylcholinesterase (O42275 whole entry): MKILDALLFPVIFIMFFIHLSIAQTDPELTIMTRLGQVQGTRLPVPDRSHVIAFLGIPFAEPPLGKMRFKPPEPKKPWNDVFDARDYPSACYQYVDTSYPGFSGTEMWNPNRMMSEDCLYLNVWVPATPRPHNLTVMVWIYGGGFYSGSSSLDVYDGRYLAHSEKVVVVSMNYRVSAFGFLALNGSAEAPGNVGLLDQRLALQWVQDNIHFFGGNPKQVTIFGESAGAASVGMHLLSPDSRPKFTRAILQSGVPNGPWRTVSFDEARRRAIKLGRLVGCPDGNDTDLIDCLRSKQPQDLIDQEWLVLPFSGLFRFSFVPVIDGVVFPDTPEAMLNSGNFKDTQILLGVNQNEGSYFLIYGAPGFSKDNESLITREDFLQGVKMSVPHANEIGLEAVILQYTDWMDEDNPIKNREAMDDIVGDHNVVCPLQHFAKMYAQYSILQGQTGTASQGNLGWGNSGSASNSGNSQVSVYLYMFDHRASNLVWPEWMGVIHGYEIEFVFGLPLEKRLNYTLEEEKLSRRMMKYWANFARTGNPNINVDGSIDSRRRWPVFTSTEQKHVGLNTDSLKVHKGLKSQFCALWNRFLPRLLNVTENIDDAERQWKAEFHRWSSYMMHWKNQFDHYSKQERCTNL

[3] = biological target: Amyloid-beta precursor protein (Homo sapiens) (UniProt P05067); assay: Inhibition of self-induced human amyloid beta (1 to 42) aggregation at 25 uM after 24 hrs by thioflavin-T based fluorescence assay relative to control
Sequence of Amyloid-beta precursor protein (Homo sapiens) (P05067 whole entry): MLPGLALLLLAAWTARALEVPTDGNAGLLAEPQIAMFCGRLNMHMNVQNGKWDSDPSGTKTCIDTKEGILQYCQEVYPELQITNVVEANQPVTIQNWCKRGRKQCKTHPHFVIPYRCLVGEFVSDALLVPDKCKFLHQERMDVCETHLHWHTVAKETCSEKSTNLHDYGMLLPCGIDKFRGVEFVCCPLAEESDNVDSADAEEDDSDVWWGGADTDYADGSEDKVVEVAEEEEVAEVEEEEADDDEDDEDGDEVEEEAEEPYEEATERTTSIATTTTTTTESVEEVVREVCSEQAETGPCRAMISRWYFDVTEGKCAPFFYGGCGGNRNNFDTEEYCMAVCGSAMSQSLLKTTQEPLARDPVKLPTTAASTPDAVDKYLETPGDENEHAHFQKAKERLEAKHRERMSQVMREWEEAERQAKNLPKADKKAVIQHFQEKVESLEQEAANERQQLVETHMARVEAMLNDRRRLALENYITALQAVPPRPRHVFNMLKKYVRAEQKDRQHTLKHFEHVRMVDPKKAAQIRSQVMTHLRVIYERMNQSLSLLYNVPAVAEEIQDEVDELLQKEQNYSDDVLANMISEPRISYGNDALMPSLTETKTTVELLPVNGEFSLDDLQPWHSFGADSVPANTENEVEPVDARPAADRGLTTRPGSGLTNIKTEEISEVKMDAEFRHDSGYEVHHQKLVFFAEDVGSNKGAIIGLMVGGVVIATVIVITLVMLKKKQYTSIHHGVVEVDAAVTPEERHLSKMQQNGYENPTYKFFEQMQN
Procedure, shortened: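 Thioflavin T fluorescence assay of self-induced Aβ1-42 aggregation, with test compound present at 25 μM and resveratrol as the positive control. Inhibition is given in percent as mean ± SD of at least three independent experiments.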

SH-SY5Y [4] = assay: Neuroprotective activity against amyloid beta (1 to 42)-induced neurodegeneration in human SH-SY5Y cells assessed as cell viability at 1 uM after 48 hrs by MTT assay (reference value: 54.2%); type: functional; conditions: read-out: Activity
Procedure, shortened: (§2)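 SH-SY5Y neuroblastoma cells were exposed to Aβ1-42 (30 μM) for 48 h, with or without compound at 1 or 5 μM. Viability was measured by MTT assay against Aβ1-42-only and untreated controls. Data are mean ± SEM of three experiments, each run in triplicate.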

[5] = Neurotoxicity against human SH-SY5Y cells assessed as cell viability at 10 uM after 24 hrs by MTT assay relative to control; type: toxicity, cell-based; conditions: read-out: Activity; procedure, shortened: as §1
[6] = Neurotoxicity against human SH-SY5Y cells assessed as cell viability at 2.5 uM after 24 hrs by MTT assay relative to control; type: toxicity, cell-based; conditions: read-out: Activity; procedure, shortened: as §1
SH-SY5Y [7] = assay: Neuroprotective activity against H2O2-induced oxidative stress in human SH-SY5Y cells assessed as cell viability at 5 uM after 24 hrs by MTT assay (reference value: 57.2%); type: functional; conditions: read-out: Activity
Procedure, shortened: (§3)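 SH-SY5Y cells were treated with H₂O₂ (300 μM) for 24 h, with compound (1 or 5 μM) co-treated. Viability was read by MTT and compared with H₂O₂-only and untreated controls. Data are mean ± SEM of three experiments, each run in triplicate.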

SH-SY5Y [8] = assay: Neuroprotective activity against H2O2-induced oxidative stress in human SH-SY5Y cells assessed as cell viability at 1 uM after 24 hrs by MTT assay (reference value: 57.2%); type: functional; conditions: read-out: Activity; procedure, shortened: as §3
[9] = Neurotoxicity against human SH-SY5Y cells assessed as cell viability at 1 uM after 24 hrs by MTT assay relative to control; type: toxicity, cell-based; conditions: read-out: Activity; procedure, shortened: as §1
SH-SY5Y [10] = assay: Neuroprotective activity against okadaic acid-induced cell death in human SH-SY5Y cells assessed as cell viability at 1 uM after 24 hrs by MTT assay (reference value: 53.1%); type: functional; conditions: read-out: Activity
[11] = Neurotoxicity against human SH-SY5Y cells assessed as cell viability at 5 uM after 24 hrs by MTT assay relative to control; type: toxicity, cell-based; conditions: read-out: Activity; procedure, shortened: as §1
SH-SY5Y [12] = assay: Neuroprotective activity against amyloid beta (1 to 42)-induced neurodegeneration in human SH-SY5Y cells assessed as cell viability at 5 uM after 48 hrs by MTT assay (reference value: 54.2%); type: functional; conditions: read-out: Activity; procedure, shortened: as §2
[13] = biological target: Cholinesterase (Equus caballus) (UniProt P81908); assay: Potency index, ratio of donepezil IC50 to compound IC50 for equine serum BChE
Sequence of Cholinesterase (Equus caballus) (P81908 whole entry): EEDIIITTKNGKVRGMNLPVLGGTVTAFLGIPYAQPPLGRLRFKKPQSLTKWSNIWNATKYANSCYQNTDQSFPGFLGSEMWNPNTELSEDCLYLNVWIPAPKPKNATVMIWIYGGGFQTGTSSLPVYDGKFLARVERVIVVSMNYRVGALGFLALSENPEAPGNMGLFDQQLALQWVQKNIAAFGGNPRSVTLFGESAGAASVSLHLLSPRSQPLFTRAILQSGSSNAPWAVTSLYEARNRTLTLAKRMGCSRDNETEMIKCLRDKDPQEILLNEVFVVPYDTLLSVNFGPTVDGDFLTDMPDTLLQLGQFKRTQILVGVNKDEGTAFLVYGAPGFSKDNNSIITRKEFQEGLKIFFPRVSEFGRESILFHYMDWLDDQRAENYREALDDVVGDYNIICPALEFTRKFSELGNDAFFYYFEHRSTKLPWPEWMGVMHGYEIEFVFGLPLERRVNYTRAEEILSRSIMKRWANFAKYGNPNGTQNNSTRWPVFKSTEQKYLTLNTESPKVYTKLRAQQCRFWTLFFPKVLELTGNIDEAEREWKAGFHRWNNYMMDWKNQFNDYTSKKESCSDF

SH-SY5Y [14] = assay: Neuroprotective activity against amyloid beta (1 to 42)-induced neurodegeneration in human SH-SY5Y cells assessed as increase in cell viability at 1 to 5 uM after 48 hrs by MTT assay; type: functional, cell-based; procedure, shortened: as §2
SH-SY5Y [15] = assay: Neuroprotective activity against okadaic acid-induced cell death in human SH-SY5Y cells assessed as increase in cell viability at 1 uM after 24 hrs by MTT assay; type: functional, cell-based
SH-SY5Y [16] = assay: Neuroprotective activity against amyloid beta (1 to 42)-induced neurodegeneration in human SH-SY5Y cells assessed as increase in cell viability at 1 uM after 48 hrs by MTT assay; type: functional, cell-based; procedure, shortened: as §2

Sequence of Cholinesterase (P81908 whole entry): as above

Compound	IC50 (Cholinesterase; read-out: IC50)	Ratio IC50 [1]	IC50 (Acetylcholinesterase; read-out: IC50)	inhibition [3]	IC50 (Acetylcholinesterase)	IC50 (Cholinesterase)	other results
COC(=O)C1Cc2c([nH]c3ccccc23)C(C)N1C(=O)CN(C)CCN(C)CC(=O)N1C(C(=O)OC)Cc2c([nH]c3ccccc23)C1C (centres undefined)	9 µM	4.3	39.8 µM	72.3%			Activity (SH-SY5Y [2]): Toxic
COC(=O)C1Cc2c([nH]c3ccccc23)CN1C(=O)CCN(C)CCN(C)CCC(=O)N1Cc2[nH]c3ccccc3c2CC1C(=O)OC (centres undefined)	27 µM	0.9	25.4 µM	59.2%			
COC(=O)C1Cc2c([nH]c3ccccc23)C(C)N1C(=O)CN1CCN(CC(=O)N2C(C(=O)OC)Cc3c([nH]c4ccccc34)C2C)CC1 (centres undefined)	20.9 µM	inactive		50.8%	Not Active		
COC(=O)C1Cc2c([nH]c3ccccc23)C(C)N1C(=O)CCN1CCN(CCC(=O)N2C(C(=O)OC)Cc3c([nH]c4ccccc34)C2C)CC1 (centres undefined)			19.9 µM	65.6%			viability at 1 µM (SH-SY5Y [4]): 95.4%; viability at 24 h, 10 µM [5]: 90.9%; viability at 24 h, 2.5 µM [6]: 99.9%; viability at 5 µM (SH-SY5Y [7]): 76%; viability at 1 µM (SH-SY5Y [8]): 82.2%; viability at 24 h, 1 µM [9]: 103%; viability at 1 µM (SH-SY5Y [10]): 97.1%; viability at 24 h, 5 µM [11]: 102%; viability at 5 µM (SH-SY5Y [12]): 85.4%
COC(=O)c1cc2c3ccccc3n(CCCN(C)CCN(C)CCCn3c4ccccc4c4cc(C(=O)OC)nc(C)c43)c2c(C)n1	15.4 µM	6.4	99.1 µM	inactive			
COC(=O)c1cc2c3ccccc3n(CCCCN3CCN(CCCCn4c5ccccc5c5cc(C(=O)OC)nc(-c6ccccc6)c54)CC3)c2c(-c2ccccc2)n1		inactive			Not Active	Not Active	
COC(=O)C1Cc2c([nH]c3ccccc23)CN1C(=O)CN1CCN(CC(=O)N2Cc3[nH]c4ccccc4c3CC2C(=O)OC)CC1 (centres undefined)		inactive			Not Active	Not Active	
COC(=O)c1cc2c3ccccc3n(CCCN3CCN(CCCn4c5ccccc5c5cc(C(=O)OC)nc(C)c54)CC3)c2c(C)n1	0.7 µM	16	11.2 µM	inactive			Ratio IC50 [13]: 4; Activity (SH-SY5Y [2]): Toxic
COC(=O)C1Cc2c([nH]c3ccccc23)CN1 (centres undefined)		inactive			Not Active	Not Active	
COC(=O)c1cc2c3ccccc3n(CCCCN(C)CCN(C)CCCCn3c4ccccc4c4cc(C(=O)OC)nc(C)c43)c2c(C)n1	1.5 µM	6.4	9.6 µM	65.5%			Activity (SH-SY5Y [2]): Toxic
COC(=O)c1cc2c3ccccc3n(CCCN(C)CCN(C)CCCn3c4ccccc4c4cc(C(=O)OC)nc(-c5ccccc5)c43)c2c(-c2ccccc2)n1	0.8 µM	184	147 µM	25.4%			viability at 24 h, 2.5 µM [6]: 93.2%; Activity (SH-SY5Y [14]): inactive; viability at 24 h, 1 µM [9]: 98.2%; viability at 24 h, 5 µM [11]: 93.7%
COC(=O)C1Cc2c([nH]c3ccccc23)C(C)N1C(=O)CCN(C)CCN(C)CCC(=O)N1C(C(=O)OC)Cc2c([nH]c3ccccc23)C1C (centres undefined)	1.7 µM	10.6	18 µM	82.7%			viability at 24 h, 2.5 µM [6]: 92.8%; viability at 5 µM (SH-SY5Y [7]): 42.1%; viability at 1 µM (SH-SY5Y [8]): 100%; viability at 24 h, 1 µM [9]: 106%; viability at 24 h, 5 µM [11]: 92.4%; Activity (SH-SY5Y [15]): Active; Activity (SH-SY5Y [16]): Active
COC(=O)c1cc2c([nH]c3ccccc32)c(-c2ccccc2)n1		inactive			Not Active	Not Active	
COC(=O)C1Cc2c([nH]c3ccccc23)C(c2ccccc2)N1C(=O)CCCN1CCN(CCCC(=O)N2C(C(=O)OC)Cc3c([nH]c4ccccc34)C2c2ccccc2)CC1 (centres undefined)		inactive			Not Active	Not Active	
COC(=O)c1cc2c3ccccc3n(CCCCN3CCN(CCCCn4c5ccccc5c5cc(C(=O)OC)nc(C)c54)CC3)c2c(C)n1	9.7 µM	1.2	11.6 µM	inactive			
COC(=O)C1Cc2c([nH]c3ccccc23)C(C)N1 (centres undefined)		inactive			Not Active	Not Active	
COC(=O)c1cc2c3ccccc3n(CCCN3CCN(CCCn4c5ccccc5c5cc(C(=O)OC)nc(-c6ccccc6)c54)CC3)c2c(-c2ccccc2)n1		inactive			Not Active	Not Active	
COC(=O)C1Cc2c([nH]c3ccccc23)C(C)N1C(=O)CCCN1CCN(CCCC(=O)N2C(C(=O)OC)Cc3c([nH]c4ccccc34)C2C)CC1 (centres undefined)	2.8 µM	15.8	44.2 µM	85.7%			viability at 24 h, 10 µM [5]: 90.8%; viability at 24 h, 2.5 µM [6]: 99.1%; viability at 5 µM (SH-SY5Y [7]): 85.5%; viability at 1 µM (SH-SY5Y [8]): 90.4%; viability at 24 h, 1 µM [9]: 98.6%; viability at 1 µM (SH-SY5Y [10]): 101%; viability at 24 h, 5 µM [11]: 101%; Activity (SH-SY5Y [16]): Active
COC(=O)C1Cc2c([nH]c3ccccc23)C(c2ccccc2)N1C(=O)CCN1CCN(CCC(=O)N2C(C(=O)OC)Cc3c([nH]c4ccccc34)C2c2ccccc2)CC1 (centres undefined)	5.7 µM	85.6	488 µM	41.9%			
COC(=O)c1cc2c([nH]c3ccccc32)c(C)n1		inactive			Not Active	Not Active	
COC(=O)c1cc2c3ccccc3n(CCCCN(C)CCN(C)CCCCn3c4ccccc4c4cc(C(=O)OC)nc(-c5ccccc5)c43)c2c(-c2ccccc2)n1	1.8 µM	8.7	15.7 µM	71.5%			Activity (SH-SY5Y [2]): Toxic
COC(=O)C1Cc2c([nH]c3ccccc23)C(c2ccccc2)N1C(=O)CN(C)CCN(C)CC(=O)N1C(C(=O)OC)Cc2c([nH]c3ccccc23)C1c1ccccc1 (centres undefined)	14.6 µM	4.4	64 µM	65.1%			
COC(=O)C1Cc2c([nH]c3ccccc23)C(c2ccccc2)N1 (centres undefined)		inactive			Not Active	Not Active	

Source: ChEMBL document CHEMBL4118286, “Design, synthesis and evaluation of novel bivalent β-carboline derivatives as multifunctional agents for the treatment of Alzheimer's disease” (Bioorg Med Chem, 2018)
